This is an account of results in ChEMBL document CHEMBL3585289, “Potent and Selective Amidopyrazole Inhibitors of IRAK4 That Are Efficacious in a Rodent Model of Inflammation” (ACS Med Chem Lett, 2015).

For orientation: AUC(0-t) means exposure summed from dosing to a finite time, without extrapolation to infinity. By IC50 is commonly meant the concentration that gives 50% inhibition. In general, inhibition refers to the percentage by which the read-out fell short of the control. A word on the Papp: it is the rate of passage across a membrane or cell layer, normalised by area and donor concentration.

The nature of series [1]: Kinetic aqueous solubility of the compound in phosphate buffered saline at pH 7 at 25 degC after 24 hrs by HPLC/DAD method. Format: physicochemical. Conditions: read-out: Kinetic_solubility.
A short description of series [2]: AUC (0 to 6 hrs) in Sprague-Dawley rat at 10 mg/kg, po administered as cassette dosing. The format is ADME, organism-based. Also noted: time < 6 hr, dose 10 mg/kg, route oral. The note with it: in vivo.
The target of series [3] is T1, Interleukin-1 receptor-associated kinase 4 (Homo sapiens, UniProt Q9NWZ3).
T1 sequence (Q9NWZ3 whole entry): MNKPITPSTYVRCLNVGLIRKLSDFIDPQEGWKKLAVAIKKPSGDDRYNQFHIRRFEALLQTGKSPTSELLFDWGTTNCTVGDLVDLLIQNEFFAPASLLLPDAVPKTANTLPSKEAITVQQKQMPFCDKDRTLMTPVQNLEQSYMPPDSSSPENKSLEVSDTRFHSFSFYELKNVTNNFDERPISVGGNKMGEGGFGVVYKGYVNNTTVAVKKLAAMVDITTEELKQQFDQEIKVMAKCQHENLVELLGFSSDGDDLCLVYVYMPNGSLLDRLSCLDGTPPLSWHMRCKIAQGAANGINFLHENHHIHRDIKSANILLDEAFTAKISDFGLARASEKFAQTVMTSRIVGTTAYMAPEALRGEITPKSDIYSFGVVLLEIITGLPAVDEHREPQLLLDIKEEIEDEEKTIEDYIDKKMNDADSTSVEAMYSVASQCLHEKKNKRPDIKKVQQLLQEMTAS
The series can be described thus: biochemical.

Series [4] has as its system Mus musculus. The series is described as follows: Antiinflammatory activity in CIA-MAB-50-induced BALB/c mouse arthritis model assessed as decrease in LPS-induced paw size at 2 mg/kg, po qd administered on day 3 to 10 post LPS challenge measured on day 10 relative to vehicle-treated control. The format is functional, organism-based. In outline: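 BALB/c female mice given arthritogenic monoclonal antibody CIA-MAB-50 (2.5 mg) on day 0, then LPS booster (25 μg i.p.) on day 3. Oral gavage once daily on days 3–10; vehicle group received methylcellulose. Paw size measured on days 0, 3, 6, 8 and 10. Study ended on day 10, and day-10 paw size was compared with vehicle.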

Series [5] is described as follows: AUC (0 to 8 hrs) in Sprague-Dawley rat at 10 mg/kg, po administered as cassette dosing. The note with it: in vivo. More on the design: dose 10 mg/kg, time < 8 hr, route oral. Format: ADME, organism-based.
Series [6] has as its target T2, Interleukin-1 receptor-associated kinase 4 (Homo sapiens) (UniProt Q9NWZ3).
T2 sequence (whole entry): T1 sequence (Q9NWZ3 whole entry)
The series can be described thus: Inhibition of recombinant human IRAK4 at 10 uM relative to control.

Series [7] concerns the target BDNF/NT-3 growth factors receptor (Homo sapiens) (UniProt Q16620). The series can be described thus: Inhibition of recombinant human TRKB at 10 uM relative to control.
Series [8] concerns Rattus norvegicus. The series can be described thus: Antiinflammatory activity in Lewis rat peritonitis model assessed as reduction of TLR2 agonist PAM2CSK4-induced TNF-alpha production in plasma at 100 mg/kg, po administered 1 hr prior to PAM2CSK4 challenge measured after 3 hrs relative to vehicle-treated control. Format: functional. More on the design: scale not given: the % may be the effect or the level left. In outline: (§1)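 Female Lewis rats (n = 9) dosed by oral gavage at 100 mg/kg. One hour later, TLR2 agonist PAM2CSK4 injected intraperitoneally. Plasma collected 3 h after injection for cytokine levels and drug exposure. Cytokines expressed relative to a vehicle-only group.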

The subject of series [9] is Rattus norvegicus. The series can be described thus: Antiinflammatory activity in Lewis rat peritonitis model assessed as reduction of TLR2 agonist PAM2CSK4-induced IL-1beta production in plasma at 100 mg/kg, po administered 1 hr prior to PAM2CSK4 challenge measured after 3 hrs relative to vehicle-treated control. Format: functional. More on the design: scale not given: the % may be the effect or the level left. An outline of the steps:
as §1

The test system of series [10] is Rattus norvegicus. The series can be described thus: Antiinflammatory activity in Lewis rat peritonitis model assessed as reduction of TLR2 agonist PAM2CSK4-induced IFN-gamma production in plasma at 100 mg/kg, po administered 1 hr prior to PAM2CSK4 challenge measured after 3 hrs relative to vehicle-treated control. The format is functional. In outline:
as §1

Series [11] concerns Rattus norvegicus. The series can be described thus: Antiinflammatory activity in Lewis rat peritonitis model assessed as reduction of TLR2 agonist PAM2CSK4-induced IL-6 production in plasma at 100 mg/kg, po administered 1 hr prior to PAM2CSK4 challenge measured after 3 hrs relative to vehicle-treated control. The format is functional. An outline of the steps: as §1
A short description of series [12]: Plasma concentration in PAM2CSK4 challenged Lewis rat peritonitis model at 100 mg/kg, po administered 1 hr prior to PAM2CSK4 challenge measured after 3 hrs. The format is ADME, organism-based. An outline of the steps:
as §1

The subject of series [13] is Pgp. The series can be described thus: Apparent permeability across pig LLC-PK1 cells expressing human or mouse Pgp. The format is ADME, cell-based, Sus scrofa.
Series [14] deals with T1, Interleukin-1 receptor-associated kinase 4. The series is described as follows: Inhibition of IRAK4 in human THP1-XBlue cells assessed as suppression of TLR4 agonist LPS-induced activation of NF-kappaB preincubated for 1 hr followed by LPS challenge measured after 5 hrs by secreted embryonic alkaline phosphatase reporter gene assay. Format: cell-based, THP-1.
Series [15] deals with Misshapen-like kinase 1 (Homo sapiens) (UniProt Q8N4C8). The series is described as follows: Inhibition of recombinant human MINK1 at 10 uM relative to control.

The structures appear in SMILES notation. Converted amounts (≈) assume the structure as drawn. The source made the active and inactive calls. The rule behind the calls is not given here. Some results are limits rather than exact numbers.

Sequence of BDNF/NT-3 growth factors receptor (Homo sapiens) (Q16620 32-822 limits assumed): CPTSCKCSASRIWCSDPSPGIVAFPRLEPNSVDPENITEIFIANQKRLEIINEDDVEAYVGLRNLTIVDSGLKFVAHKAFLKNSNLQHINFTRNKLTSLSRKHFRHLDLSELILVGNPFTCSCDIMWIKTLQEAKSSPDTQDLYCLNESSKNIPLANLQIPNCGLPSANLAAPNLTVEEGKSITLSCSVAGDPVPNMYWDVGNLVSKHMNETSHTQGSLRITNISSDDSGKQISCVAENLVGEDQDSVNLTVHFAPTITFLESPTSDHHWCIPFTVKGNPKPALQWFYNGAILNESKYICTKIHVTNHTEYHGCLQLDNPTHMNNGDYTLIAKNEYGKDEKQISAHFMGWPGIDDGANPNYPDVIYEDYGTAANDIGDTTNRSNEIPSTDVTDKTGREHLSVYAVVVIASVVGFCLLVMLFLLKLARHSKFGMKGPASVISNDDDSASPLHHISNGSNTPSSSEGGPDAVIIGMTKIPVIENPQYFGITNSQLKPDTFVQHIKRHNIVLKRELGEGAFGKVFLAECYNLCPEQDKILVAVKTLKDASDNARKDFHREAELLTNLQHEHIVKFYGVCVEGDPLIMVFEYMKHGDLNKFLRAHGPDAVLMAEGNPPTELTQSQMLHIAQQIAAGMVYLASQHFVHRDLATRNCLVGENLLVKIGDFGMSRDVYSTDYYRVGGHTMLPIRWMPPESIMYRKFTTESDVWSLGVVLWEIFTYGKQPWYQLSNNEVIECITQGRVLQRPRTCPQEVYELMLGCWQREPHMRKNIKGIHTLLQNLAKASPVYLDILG
Sequence of Misshapen-like kinase 1 (Homo sapiens) (Q8N4C8 whole entry, looked up): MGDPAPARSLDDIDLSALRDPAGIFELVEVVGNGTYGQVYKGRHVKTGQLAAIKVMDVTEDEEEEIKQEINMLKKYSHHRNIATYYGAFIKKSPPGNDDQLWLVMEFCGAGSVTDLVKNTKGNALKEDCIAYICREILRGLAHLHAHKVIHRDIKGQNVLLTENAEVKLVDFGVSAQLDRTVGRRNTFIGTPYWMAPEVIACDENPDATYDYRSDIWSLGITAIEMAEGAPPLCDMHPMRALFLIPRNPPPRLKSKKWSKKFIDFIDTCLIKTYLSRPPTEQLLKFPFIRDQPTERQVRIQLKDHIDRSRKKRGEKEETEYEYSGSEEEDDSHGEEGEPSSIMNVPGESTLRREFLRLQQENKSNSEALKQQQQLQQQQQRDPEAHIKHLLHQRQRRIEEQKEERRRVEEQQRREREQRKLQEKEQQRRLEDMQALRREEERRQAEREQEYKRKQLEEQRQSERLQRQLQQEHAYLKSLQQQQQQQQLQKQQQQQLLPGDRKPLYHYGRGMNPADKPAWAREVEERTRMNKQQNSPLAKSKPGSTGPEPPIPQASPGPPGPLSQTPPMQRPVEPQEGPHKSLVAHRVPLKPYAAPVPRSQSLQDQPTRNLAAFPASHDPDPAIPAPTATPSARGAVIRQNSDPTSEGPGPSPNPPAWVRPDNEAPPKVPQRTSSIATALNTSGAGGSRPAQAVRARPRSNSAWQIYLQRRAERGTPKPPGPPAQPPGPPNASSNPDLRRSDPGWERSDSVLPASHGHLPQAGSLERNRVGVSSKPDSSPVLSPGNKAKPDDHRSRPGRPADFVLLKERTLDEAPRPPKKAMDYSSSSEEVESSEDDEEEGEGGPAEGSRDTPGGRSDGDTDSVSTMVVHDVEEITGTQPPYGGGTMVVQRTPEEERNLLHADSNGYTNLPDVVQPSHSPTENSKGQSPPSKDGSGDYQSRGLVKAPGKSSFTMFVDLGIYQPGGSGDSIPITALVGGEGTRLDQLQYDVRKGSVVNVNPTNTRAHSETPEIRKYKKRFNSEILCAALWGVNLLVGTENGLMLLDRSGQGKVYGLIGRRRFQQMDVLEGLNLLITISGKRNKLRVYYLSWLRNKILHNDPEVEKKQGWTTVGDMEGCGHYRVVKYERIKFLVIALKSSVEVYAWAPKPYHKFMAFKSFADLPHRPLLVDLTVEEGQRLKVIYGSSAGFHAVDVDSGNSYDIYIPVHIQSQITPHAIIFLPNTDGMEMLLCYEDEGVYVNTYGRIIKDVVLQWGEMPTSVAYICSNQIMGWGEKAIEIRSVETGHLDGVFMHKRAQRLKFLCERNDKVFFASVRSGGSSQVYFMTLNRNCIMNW

`Cc1ccc(-n2nc(C3CCOCC3)cc2NC(=O)c2cnn3cccnc23)cc1`: the solubility kinetic at 24 h in series [1] stood at 24 µM (≈ 9.66 µg/mL). For the same molecule, the AUC(0-t) at 6 h in series [2] is 0.45 µM·h. In series [3], the IC50 came out at 410 nM.
With `C[C@@H]1C[C@H]2[C@@H]3CCC4=CC(=O)C=C[C@]4(C)[C@@]3(F)[C@@H](O)C[C@]2(C)[C@@]1(O)C(=O)CO`, in series [4], the outcome was Active.
As to `Cc1ccc(-n2nc(C3CCN(S(C)(=O)=O)CC3)cc2NC(=O)c2cnn3cccnc23)nc1`, in series [5], the area under the curve AUC(0-t) at 8 h is 0.045 µM·h. Also, the inhibition in series [6] is greater than 80%. The molecule further yielded an IC50 in series [3] of 27 nM.
In turn, `Cc1cnc(-n2nc(C3CCN(S(C)(=O)=O)CC3)cc2NC(=O)c2cnn3cccnc23)nc1` had an IC50 in series [3] of 180 nM.
For the molecule `Cc1ccc(-n2nc(C3CCNCC3)cc2NC(=O)c2cnn3cccnc23)cc1`, in series [1], the solubility kinetic at 24 h came to 172 µM (≈ 69.1 µg/mL). This molecule also came in with a half-inhibitory concentration (IC50) in series [3] of 80 nM.
`Cc1ccc(-n2nc(-c3ccncc3)cc2NC(=O)c2cnn3cccnc23)cc1`: the solubility kinetic at 24 h in series [1] is less than 2 µM. In addition, 61 nM corresponded to half-maximal inhibition in [3] (IC50).
In the case of `Cc1ccc(-n2nc(C3CCN(S(C)(=O)=O)CC3)cc2NC(=O)c2cnn3cccnc23)cc1`, the solubility kinetic at 24 h in series [1] is less than 2 µM. In [2], this molecule displayed an AUC(0-t) at 6 h of 19.3 µM·h. The inhibition in series [6] and in series [7] was greater than 80% each time. Besides, the Activity was 21% in series [8] and 28% in series [9]. Further, the result in series [10] and in [11] was inactive. The concentration at 3 h in series [12] is 2660 nM. Also, the Papp in series [13] stood at 31 ×10⁻⁶ cm/s. Further, the results for the IC50 in [14] and in series [3] were 2400 nM and 67 nM, respectively.
`CS(=O)(=O)N1CCC(c2cc(NC(=O)c3cnn4cccnc34)n(-c3ccc(C4CC4)cc3)n2)CC1`: in series [2], the area under the curve AUC(0-t) at 6 h is 5.26 µM·h. Further, the IC50 in [3] is 59 nM.
For `Cc1ccc(-n2nc(-c3cccnc3)cc2NC(=O)c2cnn3cccnc23)cc1`, the solubility kinetic at 24 h in [1] is less than 2 µM. Further, the AUC(0-t) at 6 h in series [2] came to 0.44 µM·h. The molecule further came in with a 50% inhibitory concentration (IC50) in series [3] of 99 nM.
`COc1ccc(-c2cc(NC(=O)c3cnn4cccnc34)n(-c3ccc(C)cc3)n2)cc1`: the solubility kinetic at 24 h in [1] is less than 2 µM. The inhibition in series [6] and in [15] was greater than 80% throughout. Besides, the IC50 in series [3] turned out to be 170 nM.
Turning to `Cc1ccc(-n2nc(C3CCN(C(C)C)CC3)cc2NC(=O)c2cnn3cccnc23)cc1`, the solubility kinetic at 24 h in [1] was 170 µM (≈ 75.4 µg/mL). Further, the area under the curve AUC(0-t) at 6 h in series [2] is 0.28 µM·h. Also, the concentration for half-maximal inhibition (IC50) in series [3] came to 47 nM.
With `Cc1ccc(-n2nc(N3CCN(S(C)(=O)=O)CC3)cc2NC(=O)c2cnn3cccnc23)nc1`, in series [5], the exposure AUC(0-t) at 8 h was 8.9 µM·h. In series [3], this molecule registered a half-inhibitory concentration (IC50) of 2 nM.
The molecule `CS(=O)(=O)N1CCC(c2cc(NC(=O)c3cnn4cccnc34)n(-c3ccc(C4CC4)cc3F)n2)CC1` showed a 50% inhibitory concentration (IC50) in series [3] of 85 nM.
On to `COc1ccc(-c2cc(NC(=O)c3cnn4cccnc34)n(-c3ccc(C)cc3)n2)cn1`, for which, in series [1], the solubility kinetic at 24 h came to 3 µM (≈ 1.28 µg/mL). In addition, the IC50 in series [3] worked out at 310 nM.
`Cc1ccc(-n2nc(C3CC3)cc2NC(=O)c2cnn3cccnc23)cc1`: in series [1], the solubility kinetic at 24 h amounted to 99 µM (≈ 35.5 µg/mL). The molecule also had an AUC(0-t) at 6 h in [2] of 2.37 µM·h. Moreover, in [3], the IC50 came to 370 nM.
